Screens from PubChem.
UPR XBP1 act: activators of adaptive XBP1 UPR arm, primary screen, cell-based, CHO-XBP1 luciferase reporter, luminescence, uHTS; activation, % at 20 µM; AID 463104, 2010; 330,000 tested, 0.33% active; IRE1-XBP1 UPR activation; percent of tunicamycin response, DMSO as zero;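 active = versus positive control, 20 µM dose yields 30% or more activation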;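 also: 100% = tunicamycin at 10 µg/mL and 0% = DMSO only wells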
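Material: CHO-XBP1 cells stably carrying IRE1-XBP1-driven luciferase reporter / Amount: 1000 cells per well / Compound: 20 µM, 1% DMSO / Times: 6 h treatment, 37 °C / Detection: luciferase luminescence / Measure: % activation of reporter signal versus tunicamycin and DMSO controls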
TbMetRS inhib: T. brucei MetRS inhibitors, primary screen, biochemical, luminescence; inhibition, % at 11.9 µM; methionyl-tRNA synthetase (Trypanosoma brucei brucei); purified T. brucei MetRS, ATP depletion, Kinase-Glo luminescence; AID 624268, 2012; 360,000 tested, 0.4% active;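 active = inhibition above a per-plate cutoff of the control wells' mean inhibition plus 3 SD, cut at about 5.5% in these data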;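 also: 0% = DMSO wells median and 100% = median of wells with control inhibitor compound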
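Material: parasite MetRS enzyme / Replication: singlicate, one well per compound / Signal: luminescence of leftover ATP / Schedule: 2 h aminoacylation at 25 °C after 15 min preincubation / Medium: HEPES-MgCl2-KCl buffer plus DTT, spermine, BSA, pyrophosphatase / Doses: 11.9 µM single point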
V-ATPase pHluor: regulators of yeast V-ATPase proton pumping, primary screen, pHLuorin cytosolic pH fluorescence. S. cerevisiae. AID 504577, 2011. 350,000 tested, 0.37% active. response, % at 10 µM; in the data active = response mostly above about 7.3%, no sharp cut-off; inactive = mostly below about 5.4%; also: actives read high
CHOP UPR activ: activators of apoptotic CHOP UPR arm, primary screen, cell-based, CHO-CHOP luciferase reporter, luminescence, uHTS; UPR activation; percent of tunicamycin response over DMSO baseline; activation, % at 10 µM; 330,000 tested, 0.34% active;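 active = at 10 µM dose, activation of 40% or more, normalized to positive control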;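 also: 100% = tunicamycin at 10 µg/mL and 0% = DMSO alone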
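Evaluation: % reporter activation, DMSO baseline versus tunicamycin full activation; System: CHO-CHOP luciferase reporter cell line; Input: 500 cells/well; Incubation: 6 h compound treatment, 37 °C; Measured by: Steady-Glo luciferase luminescence; Dosing: one dose, 10 µM in 0.5% DMSO; Buffer or medium: F12 medium, 10% FBS; Benchmarks: positive tunicamycin 10 µg/mL, negative DMSO alone.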
CHOP inhibitor: inhibitors of CHOP promoter induction, primary screen, cell-based, unfolded protein response, luciferase reporter. CHO-K1 CHOP-promoter luciferase, tunicamycin-induced, 15-18 h. inhibition, % at 10 µM. 220,000 tested, 3.8% active;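 active = compounds that reduced the stress-induced luciferase reporter signal by more than about 70% of percent inhibition, limit read from the data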;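 also: 0% = tunicamycin plus vehicle and 100% = wells without tunicamycin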
* = called active by the depositor; nt = no result given. This is one part of a sample in which hits are shown more often than they occur.

SMILES	UPR XBP1 act	TbMetRS inhib	V-ATPase pHluor	CHOP UPR activ	CHOP inhibitor
OCC1(Cc2cccc(C(F)(F)F)c2)CCN(Cc2cc3ccccc3o2)CC1	0	1	0	0	89*
O=C(CSc1nc2sc3c(c2c(=O)n1-c1ccccc1)CCCC3)NCc1ccco1	-1	-1	3	-1	84*
CCCOc1ccc(CSc2nc3ccccc3[nH]2)cc1	1	-1	0	4	76*
CN1/C(=C\C(=O)COc2ccc3c(c2)OCO3)C(C)(C)c2ccccc21	-2	0	-1	-4	85*
O=C1CC(c2ccco2)CC(O)=C1C=Nc1cc(Cl)cc(Cl)c1 (stereo not drawn)	3	0	2	29	84*
COC(=O)[C@@H](NC(=O)N1CCN(c2cccc(C(F)(F)F)c2)CC1)C(C)C	-1	-1	11	-1	10
Fc1ccccc1N1CC(c2ccccc2)C(c2cccs2)=N1 (stereo not drawn)	-2	0	-1	1	71*
OCCN1CCN(c2ncnc3c2ncn3[C@H]2CN(Cc3ccc(F)cc3)C[C@@H](CO)O2)CC1	nt	1	nt	nt	nt
CSc1cccc(NC(=O)C2CCCN(S(=O)(=O)c3ccc(F)cc3)C2)c1 (stereo not drawn)	1	0	1	-1	41
CCc1ccc(N2CC(C(=O)N3CCN(S(=O)(=O)c4cccc(F)c4)CC3)CC2=O)cc1 (stereo not drawn)	nt	0	0	nt	nt
COc1ccc(C(=O)/C=C2\Sc3ccccc3N2C)cc1	3	-1	-2	3	-4
Cc1ccc(NCC(=O)N/N=C/c2cccc(Br)c2)cc1	6	0	0	0	4
CC1CC(C)(C)N2C(=O)C3(Nc4ccccc4S3)c3cccc1c32 (stereo not drawn)	-2	-1	2	-1	91*
N=c1n(CC(=O)c2ccc([N+](=O)[O-])cc2)c2ccccc2n1Cc1ccccc1Cl	nt	-1	-2	nt	35
CCOc1ccc(S(=O)(=O)NCc2ccncc2)cc1	4	-1	1	4	78*
O=C(OCC(=O)N1CCN(c2ccccc2)CC1)c1ccccn1	nt	0	-6	nt	3
CCOC(=O)c1c(NC(=O)C2C3CCC(O3)C2C(=O)O)sc(C)c1-c1ccc(F)cc1 (stereo not drawn)	0	-1	3	-1	11
COc1ccc(S(=O)(=O)NC2CC(C)(C)NC(C)(C)C2)cc1C(C)C	0	0	-4	0	5
Cc1csc(NC(=O)CSc2nnc(-c3ccc(Cl)cc3)n2N)n1	-3	0	nt	1	27
Cc1ccc(C)c(N(CC(=O)NCCc2ccccc2)C(=O)CCC(=O)Nc2ccccn2)c1	-3	0	-1	-1	nt
Cc1cccc(N2C(=O)CC(Sc3nc(C)c4c(n3)CCCC4)C2=O)c1 (stereo not drawn)	-2	-2	0	0	-2
O=C(CCCCCNC(=O)N1CCn2c1nc1ccccc12)NCCc1ccccc1	0	-1	0	-1	nt
Cc1cc(NC2CCCCC2)nc(-c2ccccc2O)n1	4	0	1	1	87*
COc1cc(-c2nc(-c3ccccc3)c(-c3ccc(F)cc3)[nH]2)cc2c1OCO2	0	-1	-1	1	70*
CSc1ccccc1NC(=O)CN(Cc1ccc(Cl)cc1)S(C)(=O)=O	-3	0	1	-3	77*
SMILES	UPR XBP1 act	TbMetRS inhib	V-ATPase pHluor	CHOP UPR activ	CHOP inhibitor
COCCN=c1scc(-c2ccccc2)n1/N=C/c1c[nH]c2ccccc12	3	-1	-2	3	73*
O=C(NCc1ccccc1CN1CCCC1)c1cc2cc(Cl)ccc2o1	-1	0	1	-1	nt
O=C(CSc1nnc(SCc2ccc(Cl)cc2)s1)N/N=C/c1ccc(Cl)cc1Cl	70*	0	-1	3	73*
CCCC(=O)Nc1sc(C)c(-c2ccc(C(C)CC)cc2)c1C#N (stereo not drawn)	-1	0	16*	2	48
COC(=O)[C@]1(C)N[C@H](CN(C)C(=O)c2ccccc2)[C@@H]2C(=O)N(C)C(=O)[C@@H]21	-3	-1	-4	3	nt
CC1(C)N=C(SCC(=O)Nc2ccc(Cl)cc2Cl)C(c2ccccc2)=N1	-1	1	-4	0	76*
Cc1cc(C)c2cc(CN(Cc3ccc4c(c3)OCO4)Cc3nnnn3Cc3ccco3)c(=O)[nH]c2c1	10	1	1	-4	71*
Clc1ccc(-c2cc3ccccc3[nH]2)cc1	3	0	0	2	95*
Cc1cc(C(=O)O)ccc1-c1ccc(/C=C2\NC(=O)N(Cc3ccccc3Cl)C2=O)o1	0	0	0	0	73*
O=C(OCCNc1nc(-c2ccccc2)nc2ccccc12)c1cccnc1	-1	0	1	2	23
O=S1(=O)C=C[C@@H](COCc2ccccc2)N1Cc1ccc(Br)cc1	nt	-1	nt	nt	nt
C=C(C)COc1ccc(-c2nc(N)nc(C)c2-c2ccc(OC)cc2)c(O)c1	-2	-1	3	4	92*
Cc1ccc(NC(=O)c2ccc3c(c2)C(=O)N(CC2CCCO2)C3=O)cc1C (stereo not drawn)	-2	1	-2	8	-23
N#CC1=C(N)NC(SCC(=O)Nc2ccc(Br)cc2)=C(C#N)C12CCCCC2	-3	4	0	1	73*
Cc1cccc(NC(=O)Nc2cccc(C#N)c2)n1	1	0	0	6	32
CC(C)(C)C(=O)Nc1sc2c(c1-c1nc3ccccc3[nH]1)CCCC2	1	-1	-2	1	83*
COc1ccc(OC)c2c1C(=O)c1ccccc1C2=O	5	nt	nt	-3	17
Fc1ccc(-c2cc(C(F)(F)F)nc(NCC3CCCO3)n2)cc1 (stereo not drawn)	-1	0	0	1	84*
CC1CCC(C(C)C)C(OC(=O)Cn2c(-c3ccccc3)[n+](C)c3ccccc32)C1 (stereo not drawn)	19	0	-2	17	54
Cc1cccc(C)c1NC(=O)C1(C)CSCC(=O)N1Cc1ccco1 (stereo not drawn)	nt	0	nt	nt	nt
O=P(c1ccccc1)(c1ccccc1)c1ccccc1C(Br)Br	nt	0	nt	nt	nt
COC(=O)c1oc2ccccc2c1NC(=O)CN1CCCC1	-1	-1	-3	-1	72*
CCn1c(=O)n(C)c2c(=O)n(C)c(=O)n(C)c21	nt	0	-2	nt	nt
COc1cc(NC(=O)c2ccc(S(=O)(=O)N(C)c3ccccc3)cc2)cc(OC)c1	-3	0	6	3	nt
Cc1cc(C)c(S(=O)(=O)NC2CCN(Cc3ccccc3)CC2)c(C)c1	-1	0	1	-2	31
C=CCONC(=O)c1cc(OCC(F)(F)F)ccc1OCC(F)(F)F	1	-1	-2	-2	71*
O=[N+]([O-])c1cccc(N/N=C/c2cc([N+](=O)[O-])ccc2O)c1	1	-1	1	1	95*
